Data taken from ChEMBL document CHEMBL4354843, “Structure-Based Design of a Potent and Selective Covalent Inhibitor for SRC Kinase That Targets a P-Loop Cysteine” (J Med Chem, 2020).

Experiments:
[1] = target: Cyclin-dependent kinase 2 homolog (Plasmodium falciparum (isolate 3D7)) (UniProt P61075); assay: Binding affinity to wild-type Plasmodium falciparum full length PK5 (M1 to N288 residues) expressed in mammalian expression system assessed as residual binding level at 1 uM by Kinomescan method relative to control
In short: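 Active-site-directed KinomeScan competition binding panel covering 468 kinases, compound tested at 1 μM. Each readout is the kinase signal remaining with compound, expressed as a percentage of the DMSO control. […]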

[2] = system: Epidermal growth factor receptor (Homo sapiens), P00533 [UNDEFINED MUTATION]; assay: Binding affinity to human partial length EGFR L747-S752del/P753S mutant expressed in bacterial expression system assessed as residual binding level at 1 uM by Kinomescan method relative to control
In short: (§1)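 KinomeScan active site-directed competition binding panel (468 kinases), compound tested at 1 μM. Result expressed as remaining kinase signal versus DMSO control (percent of control).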

[3] = target: Mitogen-activated protein kinase kinase kinase 5 (Homo sapiens) (UniProt Q99683); assay: Binding affinity to wild-type human partial length ASK1 (E648 to S964 residues) expressed in bacterial expression system assessed as residual binding level at 1 uM by Kinomescan method relative to control
[4] = target: Mitogen-activated protein kinase 9 (Homo sapiens) (UniProt P45984); assay: Binding affinity to wild-type human full length JNK2 (M1 to Q382 residues) expressed in mammalian expression system assessed as residual binding level at 1 uM by Kinomescan method relative to control
In short: (§2)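 KinomeScan, an active site-directed competition binding panel of 468 kinases. The test compound was at 1 μM. The readout is remaining kinase binding as a percentage of the DMSO control. Scores above 35% were treated as weak binding and not listed.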

[5] = target: Mast/stem cell growth factor receptor Kit (Homo sapiens) (UniProt P10721); assay: Binding affinity to wild-type human partial length KIT (I571 to D952 residues) expressed in bacterial expression system assessed as residual binding level at 1 uM by Kinomescan method relative to control
[6] = target: Tyrosine-protein kinase Fgr (Homo sapiens) (UniProt P09769); assay: Binding affinity to wild-type human partial length FGR (L233 to T529 residues) expressed in bacterial expression system assessed as residual binding level at 1 uM by Kinomescan method relative to control
In short: (§3)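 Active-site-directed competition binding panel of 468 kinases (KinomeScan), compound at 1 μM. The read-out is kinase remaining bound, given as a percentage of the DMSO control. […]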

[7] = target: Serine/threonine-protein kinase D3 (Homo sapiens) (UniProt O94806); assay: Binding affinity to wild-type human partial length PRKD3 (S543 to E863 residues) expressed in bacterial expression system assessed as residual binding level at 1 uM by Kinomescan method relative to control; in short: as §3
[8] = target: Tyrosine-protein kinase CSK (Homo sapiens) (UniProt P41240); assay: Binding affinity to wild-type human full length CSK (M1 to L450 residues) expressed in bacterial expression system assessed as residual binding level at 1 uM by Kinomescan method relative to control; in short: as §2
[9] = target: Mitogen-activated protein kinase 12 (Homo sapiens) (UniProt P53778); assay: Binding affinity to wild-type human full length p38-gamma (M1 to L367 residues) expressed in mammalian expression system assessed as residual binding level at 1 uM by Kinomescan method relative to control; in short: as §2
[10] = target: Mitogen-activated protein kinase kinase kinase 20 (Homo sapiens) (UniProt Q9NYL2); assay: Binding affinity to wild-type human partial length ZAK (M1 to L331 residues) expressed in bacterial expression system assessed as residual binding level at 1 uM by Kinomescan method relative to control
In short: (§4)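 Active site-directed competition binding panel (KinomeScan, 468 kinases). Test compound at 1 μM. Read-out is kinase binding remaining versus DMSO control, expressed as percent of control. Scores above 35% are treated as weak binding.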

[11] = system: Receptor-type tyrosine-protein kinase FLT3 (Homo sapiens), P36888 [D835V]; assay: Binding affinity to human partial length FLT3 D835V mutant (V592 to Y969 residues) expressed in bacterial expression system assessed as residual binding level at 1 uM by Kinomescan method relative to control; in short: as §1
[12] = target: Ribosomal protein S6 kinase alpha-1 (Homo sapiens) (UniProt Q15418); assay: Binding affinity to wild-type human partial length C- terminal RSK1 kinase domain 2 (P360 to L681 residues) expressed in bacterial expression system assessed as residual binding level at 1 uM by Kinomescan method relative to control
[13] = system: Epidermal growth factor receptor (Homo sapiens), P00533 [L858R,T790M]; assay: Binding affinity to human partial length EGFR L858R/T790M double mutant (R669 to V1011 residues) expressed in mammalian expression system assessed as residual binding level at 1 uM by Kinomescan method relative to control; in short: as §1
[14] = target: BMP-2-inducible protein kinase (Homo sapiens) (UniProt Q9NSY1); assay: Binding affinity to wild-type human partial length BIKE (S34 to N329 residues) expressed in bacterial expression system assessed as residual binding level at 1 uM by Kinomescan method relative to control; in short: as §2
[15] = target: Myosin light chain kinase (Homo sapiens) (UniProt Q32MK0); assay: Binding affinity to wild-type human partial length MLCK (D488 to K800 residues) expressed in bacterial expression system assessed as residual binding level at 1 uM by Kinomescan method relative to control
[16] = target: Dual specificity tyrosine-phosphorylation-regulated kinase 1A (Homo sapiens) (UniProt Q13627); assay: Binding affinity to wild-type human partial length DYRK1A (H129 to S509 residues) expressed in mammalian expression system assessed as residual binding level at 1 uM by Kinomescan method relative to control
[17] = target: Mitogen-activated protein kinase kinase kinase 1 (Homo sapiens) (UniProt Q13233); assay: Binding affinity to wild-type human partial length MAP3K1 (L1202 to W1512 residues) expressed in mammalian expression system assessed as residual binding level at 1 uM by Kinomescan method relative to control; in short: as §3
[18] = target: Serine/threonine-protein kinase WNK4 (Homo sapiens) (UniProt Q96J92); assay: Binding affinity to wild-type human partial length WNK4 (A31 to D461 residues) expressed in mammalian expression system assessed as residual binding level at 1 uM by Kinomescan method relative to control; in short: as §4
[19] = target: Serine/threonine-protein kinase N2 (Homo sapiens) (UniProt Q16513); assay: Binding affinity to wild-type human partial length PKN2 (E634 to C984 residues) expressed in bacterial expression system assessed as residual binding level at 1 uM by Kinomescan method relative to control
[20] = target: Receptor-interacting serine/threonine-protein kinase 1 (Homo sapiens) (UniProt Q13546); assay: Binding affinity to wild-type human partial length RIPK1 (M1 to K305 residues) expressed in bacterial expression system assessed as residual binding level at 1 uM by Kinomescan method relative to control
[21] = target: Phosphatidylinositol 5-phosphate 4-kinase type-2 beta (Homo sapiens) (UniProt P78356); assay: Binding affinity to wild-type human full length PIP5K2B (M1 to T416 residues) expressed in bacterial expression system assessed as residual binding level at 1 uM by Kinomescan method relative to control; in short: as §2

Receptor-interacting serine/threonine-protein kinase 1 (Homo sapiens), sequence (Q13546 whole entry, the tested form may be a part): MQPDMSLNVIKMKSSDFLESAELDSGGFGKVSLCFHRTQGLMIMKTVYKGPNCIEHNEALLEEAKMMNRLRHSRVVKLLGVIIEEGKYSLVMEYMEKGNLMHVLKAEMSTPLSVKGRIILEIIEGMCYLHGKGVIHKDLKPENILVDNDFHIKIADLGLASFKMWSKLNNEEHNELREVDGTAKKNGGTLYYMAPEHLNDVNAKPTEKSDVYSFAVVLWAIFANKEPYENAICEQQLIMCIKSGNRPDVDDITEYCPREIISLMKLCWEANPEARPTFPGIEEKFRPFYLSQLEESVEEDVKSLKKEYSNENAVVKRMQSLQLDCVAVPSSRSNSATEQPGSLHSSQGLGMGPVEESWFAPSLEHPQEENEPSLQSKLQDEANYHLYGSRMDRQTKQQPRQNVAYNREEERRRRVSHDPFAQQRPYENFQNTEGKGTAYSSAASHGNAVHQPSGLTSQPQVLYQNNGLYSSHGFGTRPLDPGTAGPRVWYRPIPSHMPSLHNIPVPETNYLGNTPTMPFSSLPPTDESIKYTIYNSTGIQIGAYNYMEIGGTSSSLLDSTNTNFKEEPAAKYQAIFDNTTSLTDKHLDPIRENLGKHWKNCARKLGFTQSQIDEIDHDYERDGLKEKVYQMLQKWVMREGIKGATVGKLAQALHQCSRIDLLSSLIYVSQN
Tyrosine-protein kinase Fgr (Homo sapiens), sequence (P09769 2-529 limits assumed): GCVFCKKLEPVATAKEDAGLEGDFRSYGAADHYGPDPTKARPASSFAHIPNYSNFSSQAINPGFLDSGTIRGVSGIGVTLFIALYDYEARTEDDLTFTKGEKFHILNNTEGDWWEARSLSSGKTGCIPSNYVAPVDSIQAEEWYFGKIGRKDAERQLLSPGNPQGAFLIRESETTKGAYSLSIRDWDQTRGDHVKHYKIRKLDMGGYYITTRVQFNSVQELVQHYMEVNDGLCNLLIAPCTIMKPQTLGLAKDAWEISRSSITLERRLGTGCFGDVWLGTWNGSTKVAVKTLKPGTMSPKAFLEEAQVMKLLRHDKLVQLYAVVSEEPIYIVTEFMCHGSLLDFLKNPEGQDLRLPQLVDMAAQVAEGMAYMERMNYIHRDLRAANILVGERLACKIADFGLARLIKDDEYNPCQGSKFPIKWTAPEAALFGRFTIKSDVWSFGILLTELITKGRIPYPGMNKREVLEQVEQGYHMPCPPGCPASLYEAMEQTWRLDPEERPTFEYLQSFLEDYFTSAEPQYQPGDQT
Mitogen-activated protein kinase kinase kinase 20 (Homo sapiens), sequence (Q9NYL2 2-800 limits assumed): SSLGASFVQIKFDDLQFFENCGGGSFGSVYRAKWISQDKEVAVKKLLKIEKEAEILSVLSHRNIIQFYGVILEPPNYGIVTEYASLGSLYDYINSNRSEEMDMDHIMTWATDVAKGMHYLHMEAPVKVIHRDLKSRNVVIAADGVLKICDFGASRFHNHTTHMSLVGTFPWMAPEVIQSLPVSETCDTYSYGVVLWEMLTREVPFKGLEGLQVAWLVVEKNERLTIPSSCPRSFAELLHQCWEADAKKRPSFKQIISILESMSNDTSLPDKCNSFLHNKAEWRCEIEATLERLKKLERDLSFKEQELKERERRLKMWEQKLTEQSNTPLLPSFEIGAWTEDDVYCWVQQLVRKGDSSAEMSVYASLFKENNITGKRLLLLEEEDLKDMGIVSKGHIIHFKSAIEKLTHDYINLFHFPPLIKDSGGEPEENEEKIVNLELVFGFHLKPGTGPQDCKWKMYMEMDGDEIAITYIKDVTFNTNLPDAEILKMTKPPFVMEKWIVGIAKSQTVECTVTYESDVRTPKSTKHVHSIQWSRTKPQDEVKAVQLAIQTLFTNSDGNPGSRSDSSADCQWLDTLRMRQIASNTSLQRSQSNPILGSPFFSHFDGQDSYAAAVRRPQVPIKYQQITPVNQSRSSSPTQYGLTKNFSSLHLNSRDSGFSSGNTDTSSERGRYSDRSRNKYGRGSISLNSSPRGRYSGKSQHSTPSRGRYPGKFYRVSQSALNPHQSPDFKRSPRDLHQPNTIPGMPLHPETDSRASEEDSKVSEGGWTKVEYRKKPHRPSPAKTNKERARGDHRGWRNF
Cyclin-dependent kinase 2 homolog (Plasmodium falciparum (isolate 3D7)), sequence (P61075 whole entry, the tested form may be a part): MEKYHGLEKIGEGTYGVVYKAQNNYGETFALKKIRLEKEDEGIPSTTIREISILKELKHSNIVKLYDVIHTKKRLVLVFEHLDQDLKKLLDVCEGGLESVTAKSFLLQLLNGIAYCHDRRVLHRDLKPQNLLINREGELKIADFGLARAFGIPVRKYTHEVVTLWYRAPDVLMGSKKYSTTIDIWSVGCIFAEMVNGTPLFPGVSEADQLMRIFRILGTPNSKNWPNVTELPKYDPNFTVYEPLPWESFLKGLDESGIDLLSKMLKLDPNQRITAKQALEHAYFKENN
Mitogen-activated protein kinase 12 (Homo sapiens), sequence (P53778 whole entry, the tested form may be a part): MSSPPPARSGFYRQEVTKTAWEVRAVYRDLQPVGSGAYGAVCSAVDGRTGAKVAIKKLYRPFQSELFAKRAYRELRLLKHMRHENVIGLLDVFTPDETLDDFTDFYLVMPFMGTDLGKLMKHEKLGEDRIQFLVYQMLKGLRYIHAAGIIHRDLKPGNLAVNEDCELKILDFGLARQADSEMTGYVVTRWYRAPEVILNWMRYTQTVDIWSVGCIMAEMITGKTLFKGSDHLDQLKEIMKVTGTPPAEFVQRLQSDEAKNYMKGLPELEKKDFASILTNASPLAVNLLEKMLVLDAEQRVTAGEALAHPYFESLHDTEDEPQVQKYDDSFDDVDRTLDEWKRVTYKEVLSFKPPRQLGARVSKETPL
Tyrosine-protein kinase CSK (Homo sapiens), sequence (P41240 2-450 limits assumed): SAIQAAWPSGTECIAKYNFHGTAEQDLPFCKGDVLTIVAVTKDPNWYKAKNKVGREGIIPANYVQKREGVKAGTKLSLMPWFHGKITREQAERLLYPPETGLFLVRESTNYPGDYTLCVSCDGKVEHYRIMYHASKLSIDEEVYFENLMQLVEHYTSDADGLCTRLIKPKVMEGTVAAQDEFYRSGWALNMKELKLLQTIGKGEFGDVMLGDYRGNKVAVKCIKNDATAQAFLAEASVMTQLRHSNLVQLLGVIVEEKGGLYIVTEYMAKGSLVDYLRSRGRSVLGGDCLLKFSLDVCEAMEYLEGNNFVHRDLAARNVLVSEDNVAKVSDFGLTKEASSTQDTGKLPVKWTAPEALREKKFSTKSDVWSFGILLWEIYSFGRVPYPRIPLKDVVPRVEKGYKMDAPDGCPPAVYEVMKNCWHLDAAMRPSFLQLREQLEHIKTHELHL
Serine/threonine-protein kinase D3 (Homo sapiens), sequence (O94806 whole entry, the tested form may be a part): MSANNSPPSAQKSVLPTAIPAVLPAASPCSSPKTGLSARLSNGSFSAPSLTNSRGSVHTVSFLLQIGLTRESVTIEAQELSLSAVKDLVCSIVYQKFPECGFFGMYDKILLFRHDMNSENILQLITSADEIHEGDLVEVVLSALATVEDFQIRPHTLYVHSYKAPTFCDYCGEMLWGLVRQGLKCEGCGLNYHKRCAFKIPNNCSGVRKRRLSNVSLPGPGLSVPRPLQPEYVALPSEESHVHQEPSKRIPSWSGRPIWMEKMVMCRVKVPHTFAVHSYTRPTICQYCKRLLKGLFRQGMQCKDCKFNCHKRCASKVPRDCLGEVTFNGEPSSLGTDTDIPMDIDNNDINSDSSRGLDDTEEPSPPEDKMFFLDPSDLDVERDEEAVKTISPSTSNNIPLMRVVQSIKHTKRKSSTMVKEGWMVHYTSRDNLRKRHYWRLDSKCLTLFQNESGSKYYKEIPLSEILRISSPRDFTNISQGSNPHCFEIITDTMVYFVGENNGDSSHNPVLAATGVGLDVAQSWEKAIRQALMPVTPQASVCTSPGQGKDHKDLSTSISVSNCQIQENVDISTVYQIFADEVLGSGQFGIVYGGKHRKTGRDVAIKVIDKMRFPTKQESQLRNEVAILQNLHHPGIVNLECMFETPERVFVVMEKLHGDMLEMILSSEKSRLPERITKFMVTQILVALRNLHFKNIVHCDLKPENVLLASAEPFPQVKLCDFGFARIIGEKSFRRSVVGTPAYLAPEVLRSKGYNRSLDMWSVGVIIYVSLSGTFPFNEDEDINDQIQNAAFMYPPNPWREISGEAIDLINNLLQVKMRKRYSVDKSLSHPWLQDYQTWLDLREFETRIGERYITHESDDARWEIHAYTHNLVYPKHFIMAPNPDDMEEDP
Myosin light chain kinase (Homo sapiens), sequence (Q32MK0 whole entry, the tested form may be a part): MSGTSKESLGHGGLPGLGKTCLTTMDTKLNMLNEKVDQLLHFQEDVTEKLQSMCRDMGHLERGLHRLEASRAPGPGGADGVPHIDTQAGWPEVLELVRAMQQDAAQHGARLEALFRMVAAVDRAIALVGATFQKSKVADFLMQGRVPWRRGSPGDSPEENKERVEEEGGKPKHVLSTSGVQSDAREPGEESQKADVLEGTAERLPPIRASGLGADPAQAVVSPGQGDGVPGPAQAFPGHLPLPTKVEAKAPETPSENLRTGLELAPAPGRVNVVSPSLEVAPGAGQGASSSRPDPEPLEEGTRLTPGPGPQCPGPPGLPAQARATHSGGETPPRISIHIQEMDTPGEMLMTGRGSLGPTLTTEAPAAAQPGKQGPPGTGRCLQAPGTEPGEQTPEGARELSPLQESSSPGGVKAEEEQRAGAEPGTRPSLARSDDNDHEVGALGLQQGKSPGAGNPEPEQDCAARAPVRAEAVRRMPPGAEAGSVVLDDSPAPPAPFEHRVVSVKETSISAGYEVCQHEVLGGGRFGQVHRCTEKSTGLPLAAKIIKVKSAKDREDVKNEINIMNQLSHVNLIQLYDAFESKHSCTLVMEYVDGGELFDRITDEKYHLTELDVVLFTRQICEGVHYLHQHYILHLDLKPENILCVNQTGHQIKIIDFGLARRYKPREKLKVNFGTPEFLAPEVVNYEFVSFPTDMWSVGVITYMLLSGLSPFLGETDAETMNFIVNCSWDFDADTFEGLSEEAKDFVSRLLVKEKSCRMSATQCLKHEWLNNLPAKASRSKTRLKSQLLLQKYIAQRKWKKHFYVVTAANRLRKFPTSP

`C=CC(=O)Nc1ccccc1Nc1nc(Nc2ccc(N3CCN(C)CC3)cc2)ncc1C(=O)Nc1c(C)cccc1Cl` was tested, and the Activity [1] was 100%, the Activity [2] was 74% and the Activity [3] was 100%. It also gave an Activity [4] of 94%, an Activity [5] of 40% and an Activity [6] of 30%. For the same compound, the Activity [7] was 99%, the Activity [8] was 1.3% and the Activity [9] was 97%. It also gave an Activity [10] of 98%, an Activity [11] of 91% and an Activity [12] of 100%. For the same compound, the Activity [13] was 100%, the Activity [14] was 94% and the Activity [15] was 100%. It also gave an Activity [16] of 100%, an Activity [17] of 99% and an Activity [18] of 97%. It also gave an Activity [19] of 100%, an Activity [20] of 100% and an Activity [21] of 99%.
